Assay results from paper PMC3947005 (Cancer research, 2013).

Key:
[1] = tested on: MPNSTs from the cis-Nf1+/-;p53+/- mouse model; settings: ref [7], [44]; cited from earlier work
[2] = tested on: pAKT in sMPNST cells; test: Phospho-AKT Western blot; assay type: cell-based, mouse; settings: 20 µM for 30 or 60 minutes
How it was run: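 Mouse sMPNST cells exposed to a PI3K-inhibitor test compound at 20 µM for 30 or 60 min. Cells collected, trypsinized and lysed in RIPA buffer. Lysates resolved on 5–20% SDS-PAGE gels and immunoblotted for phospho-AKT and total AKT, with αTubulin or GAPDH as loading reference.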

[3] = tested on: pERK in sMPNST cells; test: Phospho-ERK Western blot; assay type: cell-based, mouse; settings: 10 µM for 30 minutes
How it was run: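 Mouse sMPNST cells treated with test compound at 10 µM for 30 min, then trypsinized and lysed in RIPA buffer. Lysates run on 5–20% SDS-PAGE gels and immunoblotted for phospho-ERK and total ERK, with αTubulin or GAPDH as loading reference.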

[4] = tested on: sMPNST cells; test: CellTiter-Glo ATP luminescence assay, dose response; assay type: cell-based, mouse; settings: rapamycin alone
[5] = tested on: pS6 in sMPNST cells; test: pS6 Western blot; assay type: cell-based, mouse; settings: 0.05 µM (50 nM) for 30 or 60 min
How it was run: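 Mouse sMPNST cells exposed to test compound at 0.05 µM (50 nM) for 30 or 60 min. Cells collected, trypsinized and lysed in RIPA buffer. Lysates resolved on 5–20% SDS-PAGE gels and probed for phospho-S6.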

In the case of `c1cc(CN2CCCNCCNCCCNCC2)ccc1CN1CCCNCCNCCCNCC1` [AMD3100], the “inhibition of MPNSTs” value [1] is listed as “inhibit MPNSTs”.
With `O=c1cc(N2CCOCC2)oc2c(-c3ccccc3)cccc12` [LY294002] the pAKT inhibition [2] was “effective pAKT inhibition”.
In the case of `N#CC(=C(/N)Sc1ccccc1N)/C(C#N)=C(/N)Sc1ccccc1N` [U0126], the Phospho-ERK inhibition [3] is reported as “verified by Western blotting”.
For `CO[C@H]1C[C@@H]2CC[C@@H](C)[C@@](O)(O2)C(=O)C(=O)N2CCCC[C@H]2C(=O)O[C@H]([C@H](C)C[C@@H]2CC[C@@H](O)[C@H](OC)C2)CC(=O)[C@H](C)/C=C(\C)[C@@H](O)[C@@H](OC)C(=O)[C@H](C)C[C@H](C)/C=C/C=C/C=C/1C` [rapamycin], the “sMPNST cellular growth response” value [4] is listed as “relatively resistant”, the pS6 levels [5] is listed as “decreased pS6 levels” and the “inhibition of MPNSTs” value [1] is listed as “inhibit MPNSTs”.
